Data taken from ChEMBL document CHEMBL3232852, “Bexarotene prodrugs: targeting through cleavage by NQO1 (DT-diaphorase)” (Bioorg Med Chem Lett, 2014).

Experiments:
[1] = molecular target: T1, NAD(P)H dehydrogenase [quinone] 1 (Homo sapiens, UniProt P15559); experiment: Prodrug conversion assessed as NQO1 (unknown origin)-mediated bexarotene formation at 5 uM by HPLC analysis in presence of NADH; format: ADME
Method in brief: (§1)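 DMSO stocks were diluted 100-fold with tris buffer, and compound (5 µM) was incubated at 37 ± 1 °C with or without diaphorase (NQO1, 50 U/mL). The mix held 0.07% BSA and 300 µM NADH in tris pH 7.4. Bexarotene release was followed by RP-18 HPLC (acetonitrile/water); incubations ran up to 24 h, in triplicate.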

[2] = Activity of pig liver esterase at 5 uM after 180 mins; format: ADME, Sus scrofa; conditions: 3 h
Method in brief: (§2)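 Porcine liver esterase at a final 76 µg/mL (1.3 U/mL) in tris buffer pH 7.4. Conjugates were incubated at 5 µM and monitored for ester cleavage and free bexarotene over 180 min and up to 24 h. Ethylbenzoate was the reference substrate at 100 µM.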

[3] = molecular target: T1, NAD(P)H dehydrogenase [quinone] 1; experiment: Prodrug conversion assessed as NQO1 (unknown origin)-mediated bexarotene formation at 5 uM by HPLC analysis in presence of 300 uM NADH followed by addition of NADH at 30 and 60 mins; format: ADME; conditions: 1 h
Method in brief: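 Same NQO1 incubation: 5 µM compound, 37 ± 1 °C, diaphorase 50 U/mL, 0.07% BSA and 300 µM NADH in tris pH 7.4. Extra NADH was added at 30 and 60 min to test cofactor depletion. Bexarotene formation was read by RP-18 HPLC, in triplicate.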

[4] = Activity of pig liver esterase at 100 uM after 7 mins; format: ADME, Sus scrofa; method in brief: as §2
[5] = molecular target: T1, NAD(P)H dehydrogenase [quinone] 1; experiment: Prodrug conversion assessed as NQO1 (unknown origin)-mediated bexarotene formation at 5 uM after 4 to 24 hrs by HPLC analysis in presence of NADH; format: ADME; method in brief: as §1

T1 sequence (P15559 whole entry): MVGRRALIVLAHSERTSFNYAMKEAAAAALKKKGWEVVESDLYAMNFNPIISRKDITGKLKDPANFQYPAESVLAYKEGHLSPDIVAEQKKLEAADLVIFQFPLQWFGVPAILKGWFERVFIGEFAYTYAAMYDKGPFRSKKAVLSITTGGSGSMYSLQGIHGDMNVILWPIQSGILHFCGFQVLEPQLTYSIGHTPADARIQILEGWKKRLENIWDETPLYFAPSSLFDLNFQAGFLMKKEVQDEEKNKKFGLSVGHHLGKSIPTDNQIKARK

| Structure (SMILES) | Drug metabolism [1] | Drug metabolism [3] | also measured |
| --- | --- | --- | --- |
| COC1=CC(=O)c2c(c(C)c(COc3ccc([N+](=O)[O-])c(C)c3)n2C)C1=O | metabolite_detected | – | – |
| C=C(c1ccc(C(=O)OCc2c3c(n(C)c2C)C(=O)C=C(OC)C3=O)cc1)c1cc2c(cc1C)C(C)(C)CCC2(C)C | – | metabolite_notdetected | Drug metabolism [2]: metabolite_notdetected |
| C=C(c1ccc(C(=O)OCc2c3c(n(C)c2C)C(=O)C(C)=C(OC)C3=O)cc1)c1cc2c(cc1C)C(C)(C)CCC2(C)C | metabolite_detected | metabolite_notdetected | – |
| COC1=CC(=O)c2c(c(COc3ccc([N+](=O)[O-])c(C)c3)c(C)n2C)C1=O | metabolite_detected | – | – |
| CCOC(=O)c1ccccc1 [ETHYL BENZOATE] | – | – | Drug metabolism [4]: metabolite_detected |
| C=C(c1ccc(C(=O)OCc2cn(C)c3c2C(=O)C(OC)=CC3=O)cc1)c1cc2c(cc1C)C(C)(C)CCC2(C)C | metabolite_detected | metabolite_notdetected | – |
| C=C(c1ccc(C(=O)OCc2c(C)c3c(n2C)C(=O)C=C(OC)C3=O)cc1)c1cc2c(cc1C)C(C)(C)CCC2(C)C | – | metabolite_notdetected | Drug metabolism [5]: metabolite_notdetected |
